# Results taken from ChEMBL document CHEMBL4130342, “New semi-synthetic analogs of oleuropein show improved anticancer activity in vitro and in vivo” (Eur J Med Chem, 2017).
# Assays:
# MCF7 = assay: Antiproliferative activity against human MCF7 cells after 72 hrs by MTT reduction assay; format: functional, cell-based; details: MCF7, 72 h
# Summary of the method: (§1)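 MTT reduction assay; adherent lines left to adhere overnight, suspension lines (HL-60, K562) seeded on the day. […] Incubation was 72 h at 37°C, with MTT added for the last 4 h. OD read at 545 nm (reference 690 nm). IC50 from 100(A0-A)/A0=50; means ± SD of 3 independent experiments.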
# SK-BR-3 = assay: Antiproliferative activity against human SKBR3 cells after 72 hrs by MTT reduction assay; format: functional, cell-based; details: SK-BR-3, 72 h; summary of the method: as §1
# HL-60 = assay: Antiproliferative activity against human HL60 cells after 72 hrs by MTT reduction assay; format: functional, cell-based; details: HL-60, 72 h; summary of the method: as §1
# K562 = assay: Antiproliferative activity against human K562 cells after 72 hrs by MTT reduction assay; format: functional, cell-based; details: K562, 72 h; summary of the method: as §1
# HCT-116 = assay: Antiproliferative activity against human HCT116 cells after 72 hrs by MTT reduction assay; format: functional, cell-based; details: HCT-116, 72 h
# Summary of the method: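 MTT reduction assay; adherent lines left to adhere overnight, suspension lines (HL-60, K562) seeded on the day. Incubation was 72 h at 37°C, with MTT added for the last 4 h.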
# [1] = Antiproliferative activity against human FM3 cells after 72 hrs by MTT reduction assay; format: functional, cell-based; summary of the method: as §1
# HeLa = assay: Antiproliferative activity against human HeLa cells after 72 hrs by MTT reduction assay; format: functional, cell-based; summary of the method: as §1
# B16-F1 [2] = assay: Antiproliferative activity against mouse B16-F1 cells after 72 hrs by MTT reduction assay; format: functional, cell-based; details: B16-F1, 72 h; summary of the method: as §1
# PBMC [3] = assay: Induction of apoptosis in human PBMC at 2 ug/ml after 24 hrs by propidium iodide staining-based flow cytometric method; format: cell-based
# B16-F1 [4] = assay: Induction of apoptosis in mouse B16-F1 cells assessed as necrotic cells at 25 ug/ml after 48 hrs by propidium iodide staining-based flow cytometric method (reference value: 1%); format: functional
# B16-F1 [5] = assay: Induction of apoptosis in mouse B16-F1 cells assessed as late apoptotic cells at 25 ug/ml after 48 hrs by propidium iodide staining-based flow cytometric method (reference value: 0.5%); format: functional
# PBMC [6] = assay: Induction of apoptosis in human PBMC assessed as late apoptotic cells at 25 ug/ml after 24 hrs by propidium iodide staining-based flow cytometric method (reference value: 0.6%); format: cell-based
# B16-F1 [7] = assay: Induction of apoptosis in mouse B16-F1 cells assessed as early apoptotic cells at 25 ug/ml after 48 hrs by propidium iodide staining-based flow cytometric method (reference value: 0.2%); format: functional
# B16-F1 [8] = assay: Induction of apoptosis in mouse B16-F1 cells assessed as late apoptotic cells at 25 ug/ml after 72 hrs by propidium iodide staining-based flow cytometric method (reference value: 1.4%); format: functional
# B16-F1 [9] = assay: Induction of apoptosis in mouse B16-F1 cells assessed as early apoptotic cells at 25 ug/ml after 72 hrs by propidium iodide staining-based flow cytometric method (reference value: 0.4%); format: functional
# B16-F1 [10] = assay: Induction of apoptosis in mouse B16-F1 cells assessed as late apoptotic cells at 25 ug/ml after 24 hrs by propidium iodide staining-based flow cytometric method (reference value: 0.9%); format: functional
# B16-F1 [11] = assay: Induction of apoptosis in mouse B16-F1 cells assessed as early apoptotic cells at 25 ug/ml after 24 hrs by propidium iodide staining-based flow cytometric method (reference value: 0.5%); format: functional
# B16-F1 [12] = assay: Induction of apoptosis in mouse B16-F1 cells assessed as necrotic cells at 25 ug/ml after 24 hrs by propidium iodide staining-based flow cytometric method (reference value: 0.4%); format: functional
# PBMC [13] = assay: Induction of apoptosis in human PBMC assessed as early apoptotic cells at 25 ug/ml after 24 hrs by propidium iodide staining-based flow cytometric method (reference value: 0.1%); format: cell-based
# PBMC [14] = assay: Induction of apoptosis in human PBMC assessed as necrotic cells at 25 ug/ml after 24 hrs by propidium iodide staining-based flow cytometric method (reference value: 1%); format: cell-based
structure (smiles),measurement,setting,value
C/C=C1/[C@H](O[C@@H]2O[C@H](COC(C)=O)[C@@H](OC(C)=O)[C@H](OC(C)=O)[C@H]2OC(C)=O)OC=C(C(=O)OC)[C@H]1CC(=O)OCCC (stereo in doubt),IC50,MCF7,15 µM
same,IC50,SK-BR-3,6.6 µM
same,IC50,HL-60,10.7 µM
same,IC50,K562,8.5 µM
same,IC50,HCT-116,25.7 µM
same,IC50,[1],29 µM
same,IC50,HeLa,17.5 µM
same,IC50,B16-F1 [2],44 µM
C/C=C1/[C@H](O[C@@H]2O[C@H](CO)[C@@H](O)[C@H](O)[C@H]2O)OC=C(C(=O)OC)[C@H]1CC(=O)OCCc1ccccc1 (stereo in doubt),IC50,MCF7,19.3 µM
same,IC50,SK-BR-3,11 µM
same,IC50,HL-60,10.3 µM
same,IC50,K562,20 µM
same,IC50,HCT-116,25.3 µM
same,IC50,[1],28 µM
same,IC50,HeLa,18.5 µM
same,IC50,B16-F1 [2],41 µM
C/C=C1/[C@H](O[C@@H]2O[C@H](CO)[C@@H](O)[C@H](O)[C@H]2O)OC=C(C(=O)OC)[C@H]1CC(=O)OCCC1CCCCC1 (stereo in doubt),IC50,MCF7,5 µM
same,Activity,PBMC [3],> 30%
same,IC50,SK-BR-3,2 µM
same,IC50,HL-60,0.48 µM
same,IC50,K562,0.85 µM
same,IC50,HCT-116,13.7 µM
same,IC50,[1],9.33 µM
same,IC50,HeLa,5.6 µM
same,IC50,B16-F1 [2],5.04 µM
C/C=C1/[C@H](O[C@@H]2O[C@H](COC(C)=O)[C@@H](OC(C)=O)[C@H](OC(C)=O)[C@H]2OC(C)=O)OC=C(C(=O)OC)[C@H]1CC(=O)OCCCCCCCCCCCCCCCC,IC50,MCF7,9.66 µM
same,IC50,SK-BR-3,3.81 µM
same,IC50,HL-60,8 µM
same,IC50,K562,7 µM
same,IC50,HCT-116,21 µM
same,IC50,[1],27 µM
same,IC50,HeLa,17 µM
same,IC50,B16-F1 [2],34 µM
COc1cccc2c1C(=O)c1c(O)c3c(c(O)c1C2=O)C[C@@](O)(C(=O)CO)C[C@@H]3O[C@H]1C[C@H](N)[C@H](O)[C@H](C)O1 [DOXORUBICIN],Activity,B16-F1 [4],0.9%
same,Activity,B16-F1 [5],2%
same,Activity,PBMC [6],4.6%
same,Activity,B16-F1 [7],57.5%
same,Activity,B16-F1 [8],8.1%
same,Activity,B16-F1 [9],71.5%
same,Activity,B16-F1 [10],1.5%
same,Activity,B16-F1 [11],23.4%
same,IC50,SK-BR-3,0.202 µM
same,IC50,HL-60,0.017 µM
same,IC50,K562,0.018 µM
same,IC50,[1],0.217 µM
same,IC50,HeLa,0.221 µM
same,Activity,B16-F1 [12],1.1%
same,IC50,B16-F1 [2],0.23 µM
same,Activity,PBMC [13],0%
same,Activity,PBMC [14],46.2%
C/C=C1/[C@H](O[C@@H]2O[C@H](CO)[C@@H](O)[C@H](O)[C@H]2O)OC=C(C(=O)OC)[C@H]1CC(=O)OCCC(C)C (stereo in doubt),IC50,MCF7,21.3 µM
same,IC50,SK-BR-3,9.02 µM
same,IC50,HL-60,9.83 µM
same,IC50,K562,18 µM
same,IC50,HCT-116,26.7 µM
same,IC50,[1],27.7 µM
same,IC50,HeLa,19.5 µM
same,IC50,B16-F1 [2],39.1 µM
C/C=C1/[C@H](O[C@@H]2O[C@H](COC(C)=O)[C@@H](OC(C)=O)[C@H](OC(C)=O)[C@H]2OC(C)=O)OC=C(C(=O)OC)[C@H]1CC(=O)OCCc1ccccc1 (stereo in doubt),IC50,MCF7,18.7 µM
same,IC50,SK-BR-3,11.5 µM
same,IC50,HL-60,10 µM
same,IC50,K562,16 µM
same,IC50,HCT-116,26 µM
same,IC50,[1],29.3 µM
same,IC50,HeLa,21 µM
same,IC50,B16-F1 [2],43 µM
C/C=C1/[C@H](O[C@@H]2O[C@H](CO)[C@@H](O)[C@H](O)[C@H]2O)OC=C(C(=O)O)[C@H]1CC(=O)O,IC50,MCF7,> 50 µM
same,IC50,SK-BR-3,> 50 µM
same,IC50,HL-60,> 50 µM
same,IC50,K562,> 50 µM
same,IC50,HCT-116,> 50 µM
same,IC50,[1],> 50 µM
same,IC50,HeLa,> 50 µM
same,IC50,B16-F1 [2],> 50 µM
